Experimental findings from ChEMBL document CHEMBL4261517, “A structurally guided dissection-then-evolution strategy for ligand optimization of smoothened receptor” (Medchemcomm, 2017) are described below.

Data set [1] concerns the target Protein smoothened (Homo sapiens) (UniProt Q99835). The experiment in a line: Binding affinity to recombinant human N-terminal FLAG/His10-tagged/C-terminal His10-tagged flavodoxin-fused Smo receptor expressed in HEK293F cells assessed as melting temperature at 100 uM after 40 mins by CPM dye based spectrofluorometric method. Type of data set: cell-based. The gist of the method:
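Purified SMO in micelles mixed with thiol-reactive CPM dye and thermally denatured. Fluorescence (365/460 nm) followed as exposed cysteines react. Tm taken as the temperature at which 50% of the fluorescence increase is reached.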

The target in the next data set is Protein smoothened (Mus musculus, UniProt P56726). The experiment in a line: Antagonist activity at Smo receptor in mouse NIH/3T3 cells harboring GRE-Luc assessed as inhibition of SAG-induced Hh signaling pathway preincubated for 1 to 2 hrs followed by SAG addition and measured after 24 hrs by Bright-Glo luciferase reporter gene assay. Type of data set: functional, cell-based. In a few lines: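 Light II cells (NIH-3T3 stably carrying a Gli-responsive firefly luciferase reporter) treated with compound for 24 h. Luciferase read-out of Hedgehog pathway inhibition. IC50 reported as mean ± SEM from at least three independent experiments, each run in duplicate.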
Sequence of Protein smoothened (P56726 whole entry): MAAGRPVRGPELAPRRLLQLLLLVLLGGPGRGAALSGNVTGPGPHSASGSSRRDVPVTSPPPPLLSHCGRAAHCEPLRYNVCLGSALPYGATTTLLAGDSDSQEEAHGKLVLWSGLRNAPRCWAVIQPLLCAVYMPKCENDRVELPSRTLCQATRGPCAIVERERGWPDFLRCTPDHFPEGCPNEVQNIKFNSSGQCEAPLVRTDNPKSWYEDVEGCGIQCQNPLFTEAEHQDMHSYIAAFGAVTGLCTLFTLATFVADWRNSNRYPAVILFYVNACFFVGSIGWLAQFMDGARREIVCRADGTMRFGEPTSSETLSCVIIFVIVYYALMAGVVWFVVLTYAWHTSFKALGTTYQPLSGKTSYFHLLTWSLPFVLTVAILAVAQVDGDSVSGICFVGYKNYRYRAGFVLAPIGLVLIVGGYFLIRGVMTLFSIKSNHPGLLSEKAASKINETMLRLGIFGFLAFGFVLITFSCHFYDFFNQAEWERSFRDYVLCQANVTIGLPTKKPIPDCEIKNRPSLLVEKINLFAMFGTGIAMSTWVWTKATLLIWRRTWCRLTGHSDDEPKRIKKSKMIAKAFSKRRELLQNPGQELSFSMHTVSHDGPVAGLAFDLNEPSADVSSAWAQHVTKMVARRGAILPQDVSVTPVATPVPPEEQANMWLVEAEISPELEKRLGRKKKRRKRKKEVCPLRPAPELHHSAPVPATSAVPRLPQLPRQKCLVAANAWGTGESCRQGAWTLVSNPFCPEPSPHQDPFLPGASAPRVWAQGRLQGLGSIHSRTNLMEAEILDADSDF
On the technique in general: A reporter such as luciferase makes a cellular process visible.

Data set [2] can be described thus: Stability of the compound in DMEM at […] by RP-HPLC analysis. Type of data set: physicochemical.

Sequence of Protein smoothened (Homo sapiens) (Q99835 whole entry, the tested form may be a part): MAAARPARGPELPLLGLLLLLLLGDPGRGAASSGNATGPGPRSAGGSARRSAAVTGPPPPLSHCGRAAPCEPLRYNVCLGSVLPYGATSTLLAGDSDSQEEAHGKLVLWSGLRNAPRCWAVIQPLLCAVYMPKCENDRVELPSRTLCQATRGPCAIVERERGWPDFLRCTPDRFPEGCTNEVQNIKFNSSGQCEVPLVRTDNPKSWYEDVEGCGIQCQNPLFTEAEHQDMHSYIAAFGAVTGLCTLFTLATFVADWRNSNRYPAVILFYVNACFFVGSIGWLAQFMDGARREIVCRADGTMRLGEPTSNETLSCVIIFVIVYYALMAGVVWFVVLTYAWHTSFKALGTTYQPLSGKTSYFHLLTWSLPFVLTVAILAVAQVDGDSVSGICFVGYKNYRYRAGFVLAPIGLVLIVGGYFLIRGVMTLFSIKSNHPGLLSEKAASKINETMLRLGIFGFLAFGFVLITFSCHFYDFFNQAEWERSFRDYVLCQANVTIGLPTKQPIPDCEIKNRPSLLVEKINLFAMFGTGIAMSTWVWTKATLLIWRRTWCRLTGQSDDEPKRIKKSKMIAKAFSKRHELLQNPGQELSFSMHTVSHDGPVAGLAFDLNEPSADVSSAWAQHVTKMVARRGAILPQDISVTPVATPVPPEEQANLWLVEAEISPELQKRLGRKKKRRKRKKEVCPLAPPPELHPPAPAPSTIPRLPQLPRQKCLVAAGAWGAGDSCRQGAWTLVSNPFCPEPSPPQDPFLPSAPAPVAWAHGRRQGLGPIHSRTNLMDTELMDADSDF

As for `CN(C(=O)c1ccc(S(C)(=O)=O)cc1)C1CCN(c2nnc(-c3ccnn3C)c3ccccc23)CC1`, the Tm in data set [1] stood at 56.3 °C. At Protein smoothened, the IC50 was above 10 µM.

As for `COC(=O)c1ccc(C(=O)N(C)C2CCN(c3nnc(-c4ccnn4C)c4ccccc34)CC2)cc1`, in data set [1], the Tm was found to be 60.3 °C. For the same compound, on Protein smoothened, the IC50 was above 10 µM.

Regarding `CN(C(=O)c1ccc([N+](=O)[O-])cc1)C1CCN(c2nnc(-c3ccnn3C)c3ccccc23)CC1`, in data set [1], the Tm was 61 °C. Besides, the IC50 at Protein smoothened is 0.236 µM.

Take `CN(C(=O)c1ccc(OCc2ccccc2)cc1)C1CCN(c2nnc(-c3ccnn3C)c3ccccc23)CC1`: in data set [1], the Tm is 58.4 °C. Besides, the IC50 on Protein smoothened turned out to be 1.8 µM.

For the compound `CN(C(=O)c1ccc(B(O)O)cc1)C1CCN(c2nnc(-c3ccnn3C)c3ccccc23)CC1`, the Tm in data set [1] is 59.4 °C. The IC50 at Protein smoothened stood at 0.87 µM.

For `CN(C(=O)c1ccc(CC=O)cc1)C1CCN(c2nnc(-c3ccnn3C)c3ccccc23)CC1`, in data set [1], the Tm turned out to be 60.2 °C. For the same compound, the IC50 on Protein smoothened is above 10 µM.

In the case of `CN(C(=O)c1ccc(Oc2ccccc2)cc1)C1CCN(c2nnc(-c3ccnn3C)c3ccccc23)CC1`, the Tm in data set [1] came to 59.6 °C. Moreover, at Protein smoothened, the IC50 was 0.27 µM.

In the case of `CN(C(=O)c1ccc(C(N)=O)cc1)C1CCN(c2nnc(-c3ccnn3C)c3ccccc23)CC1`, the Tm in data set [1] was determined as 59.7 °C. The IC50 at Protein smoothened was 3.02 µM.

As to `CN(C(=O)c1ccc(F)cc1C(F)(F)F)C1CCN(c2nnc(Cl)c3ccccc23)CC1`, the Stability result in data set [2] is “Stable”.

As for `CN(C(=O)c1ccc(NCC(=O)O)cc1)C1CCN(c2nnc(-c3ccnn3C)c3ccccc23)CC1`, the Tm in data set [1] stood at 56.8 °C. Moreover, the IC50 at Protein smoothened was above 10 µM.

On to `CN(C(=O)c1ccc(F)cc1C(F)(F)F)C1CCN(c2nnc(-c3ccnn3C)c3ccccc23)CC1` [TALADEGIB], for which, in data set [2], the Stability entry was “Stable”.

For `CN(C(=O)c1ccccc1)C1CCN(c2nnc(-c3ccnn3C)c3ccccc23)CC1`, the Stability result in data set [2] is “Stable”.

With `CN(C(=O)c1ccc(C(=O)O)cc1)C1CCN(c2nnc(-c3ccnn3C)c3ccccc23)CC1`, the Tm in data set [1] came out at 56.8 °C. For the same compound, the IC50 at Protein smoothened was above 10 µM.

Regarding `CN(C(=O)c1ccc(F)cc1)C1CCN(c2nnc(-c3ccnn3C)c3ccccc23)CC1`, in data set [1], the Tm is 59.1 °C. The IC50 on Protein smoothened worked out at 1.57 µM.

As for `CN(C(=O)c1ccc(N)cc1)C1CCN(c2nnc(-c3ccnn3C)c3ccccc23)CC1`, in data set [1], the Tm came out at 58.2 °C. Besides, the half-inhibitory concentration (IC50) at Protein smoothened is 2.02 µM.

Take `CN(Cc1ccc(F)cc1C(F)(F)F)C1CCN(c2nnc(-c3ccnn3C)c3ccccc23)CC1`: in data set [2], the Stability result was “Stable”.

On to `CN(C(=O)c1ccc(C=O)cc1)C1CCN(c2nnc(-c3ccnn3C)c3ccccc23)CC1`, for which the Tm in data set [1] was determined as 59 °C. Moreover, at Protein smoothened, the IC50 stood at 2.89 µM.

`CN(C)c1ccc(C(=O)N(C)C2CCN(c3nnc(-c4ccnn4C)c4ccccc34)CC2)cc1`: the Tm in data set [1] was determined as 58.5 °C. Moreover, the IC50 on Protein smoothened turned out to be 1.41 µM.

In the case of `CN(C(=O)c1ccc(S(N)(=O)=O)cc1)C1CCN(c2nnc(-c3ccnn3C)c3ccccc23)CC1`, the Tm in data set [1] was 57.1 °C. In addition, on Protein smoothened, the IC50 was 3.24 µM.

For the compound `CN(C(=O)c1ccc(F)cc1C(F)(F)F)C1CCN(c2ccc(-c3ccnn3C)c3ccccc23)CC1`, the Stability entry in data set [2] is given as “Stable”.

For `CN(C(=O)c1ccc(S(=O)(=O)O)cc1)C1CCN(c2nnc(-c3ccnn3C)c3ccccc23)CC1`, the Tm in data set [1] was found to be 59.4 °C. For the same compound, the IC50 on Protein smoothened was 2.68 µM.

The term IC50 denotes the point on the concentration scale where inhibition reaches its midpoint.
